Experimental data reported in ChEMBL document CHEMBL1156819, “Structure-activity studies of urea, carbamate, and sulfonamide derivatives of acylfulvene” (J Med Chem, 2010).
Activity calls are given as the source filed them. The rule behind the calls is not given here.

How the values were obtained:
[1] = Cytotoxicity against human MV522 cells after 48 hrs by trypan blue exclusion assay; assay type: functional, cell-based; details: MV522, 48 h
Method in brief: (§1)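 Human MV522 lung adenocarcinoma (target) and 8392 B-cell lymphoma/leukemia (nontarget) lines. Compounds were made as 1 mg/mL stocks in cell-culture-grade DMSO and diluted in sterile 10% DMSO/PBS just before addition. Cells were exposed continuously for 48 h, and controls received equal DMSO/PBS vehicle. Cell survival was scored at 48 h by trypan blue exclusion.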

[2] = Cytotoxicity against human 8392B cells after 48 hrs by trypan blue exclusion assay; assay type: cell-based; method in brief: as §1
[3] = Selectivity index, ratio of IC50 for human 8392B cells to IC50 for human MV522 cells; assay type: functional
[4] = system: MV522; assay: In-vivo antitumor activity against human MV522 cells assessed as induction of tumor shrinkage in xenograft model at nontoxic dose; assay type: functional, cell-based

Row | SMILES | IC50 [1] [nM] | IC50 [2] [nM] | Ratio IC50 [3] | Activity [4]
1 | CC1=C(CCCNS(=O)(=O)c2ccc(C)cc2)C2=C(C)C3(CC3)[C@@](C)(O)C(=O)C2=C1 | 580 | – | – | –
2 | CC1=C(CNC(=O)NCCO)C2=C(C)C3(CC3)[C@@](C)(O)C(=O)C2=C1 | 190 | > 9000 | >47 | –
3 | CC1=C(CCCNS(C)(=O)=O)C2=C(C)C3(CC3)[C@@](C)(O)C(=O)C2=C1 | 280 | 42000 | >150 | Active
4 | CC1=C(CCCNC(=O)N2CCC(N3CCCCC3)CC2)C2=C(C)C3(CC3)[C@@](C)(O)C(=O)C2=C1 | – | 9000 | – | –
5 | CC1=C(CCCOC(=O)N2CCCCC2)C2=C(C)C3(CC3)[C@@](C)(O)C(=O)C2=C1 | 1200 | 7100 | 6 | –
6 | CC1=C(CCCOC(=O)N2CCOCC2)C2=C(C)C3(CC3)[C@@](C)(O)C(=O)C2=C1 | – | 62200 | – | –
7 | CC1=C(CCCNC(=O)NCCO)C2=C(C)C3(CC3)[C@@](C)(O)C(=O)C2=C1 | < 80 | > 2800 | >35 | –
8 | CONC(=O)NCC1=C(C)C=C2C(=O)[C@](C)(O)C3(CC3)C(C)=C21 | – | > 9400 | – | –
9 | CC1=C(CNC(=O)NO)C2=C(C)C3(CC3)[C@@](C)(O)C(=O)C2=C1 | 190 | 9800 | >51 | –
10 | CC1=C(CCCOC(=O)NCCO)C2=C(C)C3(CC3)[C@@](C)(O)C(=O)C2=C1 | – | – | – | Active
11 | CC1=C(CCCOC(=O)NCCCl)C2=C(C)C3(CC3)[C@@](C)(O)C(=O)C2=C1 | 57 | – | – | –
12 | CC1=C(CO)C2=C(C)C3(CC3)[C@@](C)(O)C(=O)C2=C1 [IROFULVEN] | 170 | 76 | – | –
13 | CC1=C(CNS(N)(=O)=O)C2=C(C)C3(CC3)[C@@](C)(O)C(=O)C2=C1 | 300 | > 9300 | >31 | –
14 | CC1=C(CCCNC(=O)NO)C2=C(C)C3(CC3)[C@@](C)(O)C(=O)C2=C1 | – | > 9000 | – | –
15 | CC1=C(CCCNS(N)(=O)=O)C2=C(C)C3(CC3)[C@@](C)(O)C(=O)C2=C1 | 76 | 54000 | 710 | Active
16 | CC1=C(CNC(=O)NCCCl)C2=C(C)C3(CC3)[C@@](C)(O)C(=O)C2=C1 | – | > 8500 | – | –
17 | CC1=C(CNS(C)(=O)=O)C2=C(C)C3(CC3)[C@@](C)(O)C(=O)C2=C1 | – | > 9300 | – | –
18 | CC1=C(CCCNS(=O)(=O)NO)C2=C(C)C3(CC3)[C@@](C)(O)C(=O)C2=C1 | 8 | 250 | 31 | –
